ChEMBL document CHEMBL1126262, “2-(Aminomethyl)chromans that inhibit iron-dependent lipid peroxidation and protect against central nervous system trauma and ischemia” (J Med Chem, 1992)
pIC50: −log10 of the molar value. Values joined by “and” are separate entries in the source; they are usually repeats but may differ in a detail not shown here. Equal entries are not always repeated. Active and inactive are the calls of the source. The rule behind the calls is not given here.

How the values were obtained:
Rattus norvegicus = species on record: Rattus norvegicus; assay: Tested in vitro for the inhibition of iron-dependent lipid peroxidation against rat brain homogenates, by malondialdehyde (MDA) formation assay; assay type: functional
Mus musculus [1] = assay: Tested in vivo for neuroprotectant activity against mouse head injury(MHI) model.; assay type: functional
Procedure, shortened: (§1)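 Unanesthetized male CF-1 mice (17-20 g), concussive head injury from 50-g weight dropped 18 cm (~900 g-cm). Vehicle (0.05 N HCl or 0.5% Tween 80) or drug, 0.001-30.0 mg/kg, iv bolus within 5 min postinjury (oral where indicated). Blind grip-string test at 1 h; groups of 20-25 mice, vehicle plus four dose groups; Duncan's multiple range test.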

Mus musculus [2] = species on record: Mus musculus; assay: Lowest effective dosage in Mouse Head Injury Assay.; assay type: functional; procedure, shortened: as §1
Mus musculus [3] = assay: Antagonistic activity against potassium cyanide induced cytotoxic hypoxia in male CF-1 mice at a dose of 10 mg/kg; assay type: organism-based; design: dose 10 mg/kg; conditions: in vivo
Mus musculus [4] = assay: Antagonistic activity against potassium cyanide induced cytotoxic hypoxia in male CF-1 mice at a dose of 20 mg/kg(p<0.05); assay type: organism-based; design: dose 20 mg/kg; conditions: in vivo
Mus musculus [5] = species on record: Mus musculus; assay: Lowest effective dosage using in Mouse Head Injury Assay; assay type: functional; procedure, shortened: as §1
Mus musculus [6] = assay: Tested in vivo for neuroprotectant activity against mouse head injury(MHI) model; IA = Inactive; assay type: functional, organism-based; procedure, shortened: as §1
Mus musculus [7] = assay: Antagonistic activity against potassium cyanide induced cytotoxic hypoxia in male CF-1 mice at a dose of 10 mg/kg(p<0.05); assay type: organism-based; design: dose 10 mg/kg; conditions: in vivo

| SMILES | pIC50 (Rattus norvegicus; Rattus norvegicus, Brain) | Grip score (Mus musculus [1]) | Lowest effective dose (Mus musculus [2]) [mg/kg] | other results |
| --- | --- | --- | --- | --- |
| Cc1c(C)c2c(c(C)c1O)CCC(C)(C(=O)NCCc1ccccc1)O2 (centres undefined) | 5.89 | – | – | – |
| COc1ccc(CNCC2(C)CCc3c(C)c(O)c(C)c(C)c3O2)cc1OC (centres undefined) | 4.96 | – | – | – |
| Cc1c(C)c2c(c(C)c1O)CCC(C)(CNCCc1ccccc1)O2.O=C(O)C(=O)O (centres undefined) | 6.05 | 8.7 | 1 | – |
| Cc1c(C)c2c(c(C)c1O)CCC(C)(C(=O)NCCCc1ccccc1)O2 (centres undefined) | 6.00 | – | – | – |
| Cc1c(C)c2c(c(C)c1O)CCC(C)(C(=O)N1CCN(c3cc(N4CCCC4)nc(N4CCCC4)n3)CC1)O2 (centres undefined) | 6.30 | 17.5 | – | LD50 (Mus musculus [3]): 99.3%; LD50 (Mus musculus [4]): 115.2%; Lowest effective dose (Mus musculus [5]): 0.01 mg/kg |
| Cc1c(C)c2c(c(C)c1O)CCC(C)(CCN1CCN(c3cc(N4CCCC4)nc(N4CCCC4)n3)CC1)O2 (centres undefined) | 5.89 | – | – | Grip score (Mus musculus [6]): inactive |
| COc1ccc(N2CCN(CC3(C)CCc4c(C)c(O)c(C)c(C)c4O3)CC2)cc1 (centres undefined) | 6.70 | – | – | – |
| Cc1c(C)c2c(c(C)c1O)CCC(C)(C(=O)N1CCCC1)O2 (centres undefined) | 5.00 | – | – | – |
| Cc1c(C)c2c(c(C)c1O)CCC(C)(C(=O)Nc1ccncc1)O2 (centres undefined) | 5.64 | 11.5 | 0.01 | – |
| Cc1c(C)c2c(c(C)c1O)CCC(C)(C(=O)NCCN(C)C)O2 (centres undefined) | 5.06 | – | – | Grip score (Mus musculus [6]): inactive |
| Cc1c(C)c2c(c(C)c1O)CCC(C)(C(=O)NCc1cccnc1)O2 (centres undefined) | 4.33 | – | – | – |
| Cc1c(C)c2c(c(C)c1O)CCC(C)(CNc1ccncc1)O2 (centres undefined) | 4.80 | – | – | – |
| Cc1c(C)c2c(c(C)c1O)CCC(C)(C(=O)N(C)CCc1ccccn1)O2 (centres undefined) | 5.27 | – | – | – |
| COc1ccccc1N1CCN(CC2(C)CCc3c(C)c(O)c(C)c(C)c3O2)CC1 (centres undefined) | 6.00 | – | – | Grip score (Mus musculus [6]): inactive |
| CCNc1cccnc1N1CCN(CC2(C)CCc3c(C)c(O)c(C)c(C)c3O2)CC1.Cl.O (centres undefined) | 6.00 | 10.4 and 11.9 | 0.01 | – |
| Cc1c(C)c2c(c(C)c1O)CCC(C)(CN1CCNCC1)O2 (centres undefined) | 6.00 | – | – | – |
| CCN(CC)c1ccc(N2CCN(C(=O)C3(C)CCc4c(C)c(O)c(C)c(C)c4O3)CC2)nc1N(CC)CC (centres undefined) | 6.70 | – | – | Grip score (Mus musculus [6]): inactive |
| C[C@@H]1C[C@H]2[C@@H]3CCC4=CC(=O)C=C[C@]4(C)C3=CC[C@]2(C)[C@H]1C(=O)CN1CCN(c2cc(N3CCCC3)nc(N3CCCC3)n2)CC1 [TIRILAZAD] | – | 14.5 | 0.003 | LD50 (Mus musculus [3]): 103.6%; LD50 (Mus musculus [4]): 128.4% |
| Cc1c(C)c2c(c(C)c1O)CCC(C)(C(=O)N1CCNCC1)O2 (centres undefined) | 5.00 | – | – | – |
| COc1ccc(CCNC(=O)C2(C)CCc3c(C)c(O)c(C)c(C)c3O2)cc1OC (centres undefined) | 5.39 | – | – | – |
| Cc1c(C)c2c(c(C)c1O)CCC(C)(CNc1ccccn1)O2 (centres undefined) | 6.70 | 12.3 | 0.01 | – |
| Cc1c(C)c2c(c(C)c1O)CCC(C)(C(=O)NCCCCc1ccccc1)O2 (centres undefined) | 6.15 | – | – | – |
| Cc1c(C)c2c(c(C)c1O)CCC(C)(CNCCCCc1ccccc1)O2 (centres undefined) | 6.10 | – | – | – |
| Cc1c(C)c2c(c(C)c1O)CCC(C)(CN1CCCC1)O2 (centres undefined) | 5.85 | – | – | – |
| Cc1c(C)c2c(c(C)c1O)CCC(C)(C(=O)O)O2 (centres undefined) [TROLOX] | 4.37 | – | – | – |
| Cc1c(C)c2c(c(C)c1O)CCC(C)(CN1CCN(Cc3ccccc3)CC1)O2.Cl.Cl (centres undefined) | 6.00 | 13 | 0.01 | LD50 (Mus musculus [7]): 130%; LD50 (Mus musculus [4]): 181.4% |
| Cc1c(C)c2c(c(C)c1O)CCC(C)(CN1CCN(c3ccccn3)CC1)O2.Cl.O (centres undefined) | 6.00 | 10.7 | 0.01 | – |

| SMILES | pIC50 (Rattus norvegicus; Rattus norvegicus, Brain) | Grip score (Mus musculus [1]) | Lowest effective dose (Mus musculus [2]) [mg/kg] | other results |
| --- | --- | --- | --- | --- |
| C[C@H]1C[C@@H]2[C@H]([C@@H](O)C[C@@]3(C)[C@H]2CC[C@]3(O)C(=O)COC(=O)CCC(=O)[O-])[C@@]2(C)C=CC(=O)C=C12.[Na+] [METHYLPREDNISOLONE SODIUM SUCCINATE] | – | 13.5 | 15 | – |
| Cc1c(C)c2c(c(C)c1O)CCC(C)(C(=O)NCCc1ccccn1)O2 (centres undefined) | 4.96 | – | – | – |
| Cc1c(C)c2c(c(C)c1O)CCC(C)(CC(=O)N1CCN(c3cc(N4CCCC4)nc(N4CCCC4)n3)CC1)O2 (centres undefined) | 5.89 | – | – | Grip score (Mus musculus [6]): inactive |
| Cc1c(C)c2c(c(C)c1O)CCC(C)(CN1CCN(c3ncccn3)CC1)O2 (centres undefined) | 6.00 | 10.3 | 0.01 | – |
| Cc1c(C)c2c(c(C)c1O)CCC(C)(C(=O)Nc1ccccn1)O2 (centres undefined) | 5.74 | 14.4 | 0.01 | – |
| COc1ccc(CNC(=O)C2(C)CCc3c(C)c(O)c(C)c(C)c3O2)cc1OC (centres undefined) | 5.26 | – | – | – |
| Cc1c(C)c2c(c(C)c1O)CCC(C)(CN1CCN(c3ccc(Cl)cc3)CC1)O2 (centres undefined) | 6.05 | – | – | – |
| CCNc1cccnc1N1CCN(C(=O)C2(C)CCc3c(C)c(O)c(C)c(C)c3O2)CC1 (centres undefined) | 4.92 | – | – | – |
| CC(=O)Oc1c(C)c(C)c2c(c1C)CCC(C)(CN1CCN(c3cc(N4CCCC4)nc(N4CCCC4)n3)CC1)O2 (centres undefined) | 5.82 | 9.2 | 1 | – |
| Cc1c(C)c2c(c(C)c1O)CCC(C)(C(=O)N1CCN(Cc3ccccc3)CC1)O2 (centres undefined) | 6.00 | – | – | – |
| CCN(CC)c1ccc(N2CCN(CC3(C)CCc4c(C)c(O)c(C)c(C)c4O3)CC2)nc1N(CC)CC.Cl.O (centres undefined) | 6.00 | 11.9 | 0.01 | – |
| Cc1c(C)c2c(c(C)c1O)CCC(C)(CNCCCc1ccccc1)O2 (centres undefined) | 6.00 | – | – | – |
| Cc1c(C)c2c(c(C)c1O)CCC(C)(CNCc1cccnc1)O2 (centres undefined) | 4.32 | – | – | – |
| COc1ccccc1N1CCN(C(=O)C2(C)CCc3c(C)c(O)c(C)c(C)c3O2)CC1 (centres undefined) | 4.82 | 12.8 | 0.01 | – |
| COc1ccc(N2CCN(C(=O)C3(C)CCc4c(C)c(O)c(C)c(C)c4O3)CC2)cc1 (centres undefined) | 6.15 | – | – | – |
| CC(=O)Oc1c(C)c(C)c2c(c1C)CCC(C)(C(=O)N1CCN(c3cc(N4CCCC4)nc(N4CCCC4)n3)CC1)O2 (centres undefined) | 4.77 | – | – | – |
| Cc1c(C)c2c(c(C)c1O)CCC(C)(CN(C)CCc1ccccn1)O2 (centres undefined) | 3.75 | – | – | – |
| Cc1c(C)c2c(c(C)c1O)CCC(C)(C(=O)N1CCN(c3ccccn3)CC1)O2 (centres undefined) | 6.00 | 8.2 | 0.01 | – |
| Cc1c(C)c2c(c(C)c1O)CCC(C)(C(=O)N1CCN(c3ncccn3)CC1)O2 (centres undefined) | 4.64 | 12 | 1 | – |
| Cc1c(C)c2c(c(C)c1O)CCC(C)(CNCCN(C)C)O2 (centres undefined) | 5.77 | – | – | Grip score (Mus musculus [6]): inactive |
| Cc1c(C)c2c(c(C)c1O)CCC(C)(CN1CCN(c3cc(N4CCCC4)nc(N4CCCC4)n3)CC1)O2.Cl.Cl (stereo in doubt; 60) | – | 11.5 | 0.001 | pIC50 (Rattus norvegicus): 5.96 |
| Cc1c(C)c2c(c(C)c1O)CCC(C)(C(=O)N1CCN(c3ccc(Cl)cc3)CC1)O2 (centres undefined) | 6.10 | – | – | – |
| Cc1c(C)c2c(c(C)c1O)CCC(C)(CN1CCN(c3cc(N4CCCC4)nc(N4CCCC4)n3)CC1)O2.Cl.Cl.O (centres undefined) | – | 13.7 and 14.7 | – | LD50 (Mus musculus [7]): 114%; LD50 (Mus musculus [4]): 134.2%; pIC50 (Rattus norvegicus): 6.22 |
| Cc1c(C)c2c(c(C)c1O)CCC(C)(CNCCc1ccccn1)O2 (centres undefined) | 4.64 | – | – | – |
| COc1ccc(CCNCC2(C)CCc3c(C)c(O)c(C)c(C)c3O2)cc1OC.Cl (centres undefined) | 6.00 | 8.4 | 0.01 | – |
| Cc1c(C)c2c(c(C)c1O)CCC(C)(CN1CCN(c3cc(N4CCCC4)nc(N4CCCC4)n3)CC1)O2.Cl.Cl (stereo in doubt; 59) | – | 14.4 | – | pIC50 (Rattus norvegicus): 5.82 |
| Cc1c(C)c2c(c(C)c1O)CC[C@@](C)(CCC[C@H](C)CCC[C@H](C)CCCC(C)C)O2 [ALPHA-TOCOPHEROL] | 4.55 | – | – | – |
